Shown are actives, neighbours in structure and some others; about 3.6% of the full set was active somewhere.
Hsp70 act: Hsp70 transcriptional activators, primary screen, cell-based, HeLa, Hsp70 promoter luciferase, luminescence, 10 µM; 200,000 compounds, 0.04% hits; AID 1203, 2008; activation, % at 10 µM; HeLa Hsp70 promoter luciferase reporter; scaled: vehicle 0, proteasome-inhibitor control 100%;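 active = activation above the mean across all tested compounds plus 3 SD, cutoff set per campaign, cut at about 5.5% in these data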;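 note: 100% = MG132 at 30 µM as the positive control and 0% = DMSO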
HSF1 inhib: HSF1 inhibitors in luciferase reporter cells, primary screen, cell-based, NIH3T3, luminescence | activity change, negative = inhibition, % at 7.5 µM (by protocol) | NIH3T3-HGL HSE-luciferase, MG132-induced, luminescence 8 h; hits give low values | 300,000 compounds, 0.77% hits;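 active = more than half of replicate wells show activity change below -50%, luminescence cut by over half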;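 note: luciferase reports HSF-1 transcriptional activity via heat shock element; 0% = median of DMSO wells and -100% = zero luminescence signal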
PolyA inhibitor: polyadenylation inhibitors in yeast reporter cells, primary screen, luminescence, S. cerevisiae; S. cerevisiae SKY197-pL101 polyadenylation reporter, beta-gal luminescence; efflux-impaired pdr1/pdr3 knockout yeast; score 100 = 6 SD above DMSO; activity score, % at 12 µM; 300,000 compounds, 0.02% hits; AID 1875, 2009;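 active = lowest replicate activity score at least 50, where 100 means six control SD above control mean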;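 note: yeast exposed to compound for 9 h at 30 °C; higher score means more reporter readthrough which indicates perturbed polyadenylation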
STAT3 act-1: IL-6 driven STAT3 reporter potentiators, primary screen, U3A cells, luciferase, luminescence, MLSCN library. IL-6 STAT3-luciferase reporter; 100% = signal with IL-6 EC80 alone. activation (% of control), % at 5.6 µM. 190,000 compounds, 0.91% hits. AID 871, 2007;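 active = activation above the screen-wide mean of compound activation plus 3 SD, cut at about 130% in these data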;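 note: 0% = background luminescence of wells with medium and substrate only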
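System – human U3A cells carrying STAT3-luciferase construct · Probe or stimulus – Interleukin-6, 33 ng/mL · Schedule – compound 1 h, then IL-6 6 h at 37 °C · Signal – luminescence from STAT3-driven luciferase reporter · Evaluation – percent of IL-6-only median luminescence · Benchmarks – IL-6-only high control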
PERK inhibitor: block of dimerizer-induced PERK translation repression, primary screen, PERK inhibitor project, CHO PERK-DD cells, SEAP luminescence, HTS. Eukaryotic translation initiation factor 2-alpha kinase 3 (Homo sapiens), Q9NZJ5. CHO PERK-DD fusion, SEAP luminescence translation reporter. inhibition, % at 5.6 µM. 220,000 compounds, 0.17% hits. AID 1416, 2008;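 active = inhibition above the mean inhibition of all tested compounds plus 3 SD, set separately per screening campaign, cut at about 2.9% in these data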;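 note: PERK kinase domain activated by AP20187 dimerizer at 100 nM; 0% = DMSO with dimerizer and 100% = rapamycin at 8.4 µM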
Target sequence (Q9NZJ5 whole entry, looked up, the tested form may be a part): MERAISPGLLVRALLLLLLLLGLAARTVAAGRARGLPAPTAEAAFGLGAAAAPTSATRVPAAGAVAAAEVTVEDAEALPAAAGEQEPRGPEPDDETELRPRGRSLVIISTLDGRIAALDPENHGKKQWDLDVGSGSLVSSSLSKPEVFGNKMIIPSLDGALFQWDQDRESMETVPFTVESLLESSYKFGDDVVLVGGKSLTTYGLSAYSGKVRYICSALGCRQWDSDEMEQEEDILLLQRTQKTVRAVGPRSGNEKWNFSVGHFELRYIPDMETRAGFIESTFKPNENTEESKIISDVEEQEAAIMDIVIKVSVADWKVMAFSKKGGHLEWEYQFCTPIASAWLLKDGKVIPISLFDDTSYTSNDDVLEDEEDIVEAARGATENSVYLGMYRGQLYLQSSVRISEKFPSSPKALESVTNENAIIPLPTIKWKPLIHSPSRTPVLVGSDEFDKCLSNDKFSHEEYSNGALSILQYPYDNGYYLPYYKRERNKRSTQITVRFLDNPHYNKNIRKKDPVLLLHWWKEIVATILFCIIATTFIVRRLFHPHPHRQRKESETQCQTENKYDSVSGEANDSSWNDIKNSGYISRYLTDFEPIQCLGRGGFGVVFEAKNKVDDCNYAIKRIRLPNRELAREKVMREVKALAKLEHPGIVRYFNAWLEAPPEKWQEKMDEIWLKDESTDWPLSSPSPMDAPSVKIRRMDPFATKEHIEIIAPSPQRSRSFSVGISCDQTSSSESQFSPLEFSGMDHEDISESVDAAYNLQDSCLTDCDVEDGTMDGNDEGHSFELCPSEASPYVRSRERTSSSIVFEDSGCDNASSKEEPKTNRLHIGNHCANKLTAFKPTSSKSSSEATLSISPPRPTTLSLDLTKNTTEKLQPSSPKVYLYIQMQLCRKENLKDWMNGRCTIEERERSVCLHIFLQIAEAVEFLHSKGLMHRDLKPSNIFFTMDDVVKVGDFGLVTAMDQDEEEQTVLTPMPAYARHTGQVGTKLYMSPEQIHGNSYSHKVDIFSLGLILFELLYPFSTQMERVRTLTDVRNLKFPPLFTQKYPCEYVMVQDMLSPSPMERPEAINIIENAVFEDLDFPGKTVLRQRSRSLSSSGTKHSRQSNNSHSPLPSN
AHR act: AHR activators, primary screen, cell-based, luminescence, luciferase reporter, human | Aryl hydrocarbon receptor (Homo sapiens), P35869 | AHR-responsive luciferase reporter cells | activation, % at 5 µM | 320,000 compounds, 2.5% hits | AID 2796, 2010; in the data active = activation above about 47%;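 note: 0% = vehicle wells and 100% = reference agonist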
STAT3 act-2: STAT3 reporter potentiators, retest of hits, confirmation, U3A cells, luciferase, luminescence; shares compounds with STAT3 act-1; IL-6 potentiation; U3A cells lack STAT1; 100 means same as IL-6 alone; potentiation (% of control), % at 5.7 µM; 1,200 compounds, 64% hits; AID 1267, 2008;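 active = percent activation of the STAT3 luciferase reporter above a set limit taken from the earlier primary screen, cut at about 130% in these data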;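 note: 0% = background signal of medium plus substrate and 100% = median of IL-6 with DMSO wells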
NFkB act 2: NF-kB reporter activators in human cells, counter-screen for STAT3 activator project | shares compounds with STAT3 act-1 | NF-kappaB reporter activation | activation (% of control), % at 5.7 µM | 1,200 compounds, 11% hits | AID 1309, 2008; in the data active = activation above about 120%;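 note: reporter induced by TNF-alpha stimulation; 100% = median of stimulated DMSO wells and 0% = no signal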
STAT1 act STAT3c: STAT1 reporter activators, IFN-gamma induced, counter-screen for STAT3 activator project, cell-based, NIH 3T3, luciferase luminescence; shares compounds with STAT3 act-1; NIH 3T3 STAT1-luciferase reporter; activation (% of control), % at 5.7 µM; 1,200 compounds, 13% hits;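 active = activation above the solvent-only control well mean plus 3 SD, set per screening run, cut at about 120% in these data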;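 note: 100% = IFN-gamma with DMSO median signal so 100% means no change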
Numbers without * were called inactive; ? = inconclusive; . = no result given.

SMILES	Hsp70 act	HSF1 inhib	PolyA inhibitor	STAT3 act-1	PERK inhibitor	AHR act	STAT3 act-2	NFkB act 2	STAT1 act STAT3c
O=C1CC(C(=O)Nc2cc(Cl)ccc2Cl)n2ncnc2N1 (stereo unspecified)	-0.4	-4.1	6.1	97.9	0.0	-1.1	.	.	.
Cn1cnnc1SCC(=O)Nc1ccccc1Oc1ccccc1	-0.2	-8.1	8.7	97.3	-0.3	4.9	.	.	.
CCc1ccc(N(C(=O)c2csnn2)C(C(=O)NC(C)(C)C)c2ccccn2)cc1 (stereo unspecified)	-0.3	8.6	-13.1	138.7*	0.4	6.8	134.8*	115.7	120.0
COc1cc(N=Nc2ccccc2C(=O)O)ccc1O	.	-0.1	-11.5	.	-0.5	2.8	.	.	.
Cc1nc2nc(-c3ccc(Cl)cc3)nn2c(C)c1Cl	-0.1	3.7	10.9	167.0*	1.3	53.1*	163.6*	117.7	124.0*
N/C(=N\OC(=O)c1cc([N+](=O)[O-])ccc1Cl)c1ccccn1	.	7.2	-5.1	.	1.4	21.2	.	.	.
O=C(Nc1ccccc1O)c1nc(Cl)ccc1Cl	-0.3	-3.5	-3.9	155.9*	0.1	42.4	171.1*	105.7	97.7
COc1ccccc1C(c1nnnn1CCc1ccccc1)N1CCN(c2ccccc2)CC1 (stereo unspecified)	-0.5	3.6	5.4	98.4	0.7	4.7	.	.	.
Fc1cccc(Cl)c1/C=N/Nc1ccccn1	0.2	21.5	-29.2	138.0*	-0.2	41.9	143.9*	113.3	126.7*
Nc1n[nH]c2ccccc12	2.8	8.0	-111.0	136.5*	1.7	17.7	141.2*	101.3	97.4
CCCn1c(=O)c(Br)cn(-c2ccccc2C)c1=O	.	-9.7	14.1	.	0.5	18.9	.	.	.
Cn1c(SCC(=O)Nc2ccc3cn[nH]c3c2)nnc1-c1cccs1	0.0	-8.1	12.9	162.4*	1.4	20.2	149.2*	106.1	99.3
CN1CCN(NC(=O)c2cn(-c3ccccc3)nc2-c2ccc(OC(F)F)cc2)CC1	-0.2	1.7	-7.6	97.0	1.1	-1.7	.	.	.
Cc1ccc(N(CC(=O)NC2CCCC2)C(=O)CNC(=O)c2cccs2)cc1C	.	-4.2	-7.3	.	.	-1.0	.	.	.
Cn1c(SCC(=O)Nc2ccc3cn[nH]c3c2)nnc1-c1cnccn1	-0.1	-9.9	2.6	145.2*	0.1	30.2	146.4*	100.1	99.3
CCOC(=O)C1(CC2CCCCO2)CCN(Cc2cc3ccccc3[nH]2)CC1 (stereo unspecified)	0.0	-7.1	19.5	143.8*	0.1	21.4	135.8*	104.2	95.1
COc1ccccc1C(=O)NC(CCSC)C(=O)NNC(=O)c1ccccc1O (stereo unspecified)	.	.	.	.	.	27.8	.	.	.
CCOc1ccc(N2C(=O)C3Sc4[nH]c(=O)sc4C(/C=C/c4ccccc4)C3C2=O)cc1 (stereo unspecified)	-0.2	0.1	-13.6	141.4*	0.1	27.2	127.7	111.8	115.3
CCc1cc(C(=O)N2CCCC(C(=O)c3ccc(C(F)(F)F)cc3)C2)n(C)n1 (stereo unspecified)	.	-1.2	4.0	.	.	.	.	.	.
Cc1cc(C)c2oc(-c3ccc(C)c(NC(=S)NC(=O)c4cccs4)c3)nc2c1	-0.1	21.3	-3.0	164.6*	1.4	20.2	147.4*	107.5	106.0
FC(F)(F)c1ccc(Nc2nnnc3ccccc23)cc1	-0.3	7.5	15.4	101.4	-0.5	4.3	.	.	.
COc1ccccc1C(=O)Nc1cc2cc(Br)ccc2oc1=O	-0.2	0.0	-25.6	137.4*	1.3	23.4	137.7*	114.1	133.9*
Cn1c(=O)c(S(=O)C2CCCCC2)c(O)c2ccccc21 (stereo unspecified)	.	-11.6	7.2	.	.	10.1	.	.	.
Cc1cccc(Nc2n[nH]c(=S)s2)c1C	-0.3	2.8	3.3	101.1	1.2	-2.3	.	.	.
CCS(=O)(=O)N1CCN(Cc2c[nH]c3ccccc23)CC1	-0.2	-5.2	8.6	141.5*	0.1	9.8	141.7*	100.1	88.7
SMILES	Hsp70 act	HSF1 inhib	PolyA inhibitor	STAT3 act-1	PERK inhibitor	AHR act	STAT3 act-2	NFkB act 2	STAT1 act STAT3c
CC1=C(C)C(=O)C(N2CCOCC2)=CC1=O	-0.2	12.8	-2.5	143.0*	1.3	.	138.9*	99.7	103.7
CCC(=O)c1ccc(OCC(=O)OCC(=O)N2c3ccccc3CC2C)cc1 (stereo unspecified)	.	-0.2	1.4	.	.	0.2	.	.	.
Cc1ccc(OCC(=O)c2c[nH]c3ccccc23)c([N+](=O)[O-])n1	-0.1	3.5	5.0	157.9*	0.9	45.2	164.6*	102.9	106.8
CCCOc1ccc(-c2nc(OC)c3ccccc3n2)cc1	0.2	12.9	-4.8	142.2*	0.5	77.1*	151.7*	105.3	99.7
CC(C)(C)c1ccccc1NC(=O)c1c(O)c2cccc3c2n(c1=O)CC3	0.1	24.5	?	149.4*	0.5	16.0	144.2*	105.4	98.9
COC(=O)c1sccc1NC(=O)c1cc(C)on1	-0.1	-0.3	8.3	150.7*	2.1	-0.8	134.6*	103.5	103.4
Cn1/c(=N/N=C/c2ccc(Cl)c([N+](=O)[O-])c2)sc2ccccc21	-0.1	6.9	17.3	156.4*	0.5	36.2	148.4*	108.2	112.7
Oc1cccc(C2c3[nH]c4ccccc4c3CCN2Cc2ccoc2)c1 (stereo unspecified)	-0.3	-2.9	18.3	137.7*	-0.3	22.4	137.3*	102.4	94.1
Cc1[nH]n(-c2ccccc2)c(=O)c1/C=C1/C=c2ccccc2=N1	-0.4	-2.2	-17.7	155.8*	0.5	.	170.3*	100.9	100.1

Bioassay records: PubChem, several laboratories
